PHOSPHO1 block: PHOSPHO1 (human) inhibition; Q8TCT1; recombinant PHOSPHO1, absorbance phosphatase assay; inhibition, % at 13.3 µM; 1.1% of 290,000 active; AID 1565; in the data active means inhibition above about 60%
CHT inh: inhibits the human high affinity choline transporter; Q9GZV3; 0.86% of 310,000 active; CHT-expressing cells, membrane potential dye, choline response; stronger effect = lower value; B-score at 10 µM; AID 488975;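 active means B-score over 3 SD under the library average, and starting fluorescence ratio not unusually high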;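 further: choline stimulus applied at its EC90 after an EC20 pre-addition; B-score computed on integrated fluorescence ratio after choline addition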
Target sequence (Q9GZV3 whole entry, looked up): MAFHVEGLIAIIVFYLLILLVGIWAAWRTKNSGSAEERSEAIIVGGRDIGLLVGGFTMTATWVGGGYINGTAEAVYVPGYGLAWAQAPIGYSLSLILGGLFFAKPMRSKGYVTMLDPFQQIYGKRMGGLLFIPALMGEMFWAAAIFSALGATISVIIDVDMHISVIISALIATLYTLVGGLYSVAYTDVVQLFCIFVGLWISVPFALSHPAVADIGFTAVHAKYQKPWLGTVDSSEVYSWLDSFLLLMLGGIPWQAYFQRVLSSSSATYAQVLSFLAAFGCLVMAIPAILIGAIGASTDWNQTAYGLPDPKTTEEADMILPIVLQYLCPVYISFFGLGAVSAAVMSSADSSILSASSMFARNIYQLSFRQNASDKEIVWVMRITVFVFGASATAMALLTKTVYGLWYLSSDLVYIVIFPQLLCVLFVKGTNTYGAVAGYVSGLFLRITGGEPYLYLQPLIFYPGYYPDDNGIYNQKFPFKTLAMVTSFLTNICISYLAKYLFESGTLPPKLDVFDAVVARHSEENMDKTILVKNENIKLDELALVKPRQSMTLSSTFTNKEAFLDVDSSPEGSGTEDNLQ
Hep lipid drop: modulators of hepatic lipid droplet formation. AML12 mouse hepatocytes, oleate lipid droplets, BODIPY imaging. inhibition, % at 6.5 µM. 0.4% of 240,000 active;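 active means lipid droplet intensity inhibited by at least 50%, with more than 500 cells counted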
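Test system: AML12 hepatocytes (mouse); reagent: oleate loading, 100 µM; dosing: one dose, 6.5 µM compound; incubation: overnight exposure; signal: fluorescence imaging, 20x objective, two fields per well; read-out basis: % inhibition of corrected integrated BODIPY droplet signal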
HSF1 activator: increases HSF-1 driven luciferase reporter signal; NIH3T3-HGL HSF-1 luciferase reporter, MG132, 8 h; 100% = twice DMSO control signal; activation, % at 9 µM; 1.7% of 300,000 active; AID 504408;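 active means mean replicate activation of at least 50% with a set share of replicates each reaching 50%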;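 further: 0% = median of the neutral control wells and 100% = twice that signal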
CHT PAM: allosteric activators of human choline transporter CHT | Q9GZV3 | CHT-expressing cells, membrane potential dye, choline EC20; stronger effect = higher value; LV-AA mutant CHT in HEK293 cells | B-score at 10 µM | 0.49% of 310,000 active | AID 488977;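 active means initial fluorescence not abnormally high and integrated response B-score, plate-corrected, over 3 SD above library mean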
HSF1 inh: HSF1 inhibition; 0.77% of 300,000 active; activity change, negative = inhibition, % at 7.5 µM (by protocol); NIH3T3-HGL HSE-luciferase, MG132-induced, luminescence 8 h; stronger effect = lower value;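 active means more than half of replicate wells show activity change below -50%, luminescence cut by over half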;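 further: luciferase reports HSF-1 transcriptional activity via heat shock element; 0% = median of DMSO wells and -100% = zero luminescence signal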
* marks the source's active call; other numbers are inactive results; i = inactive; / = no result shown. In the library only some 4.9% were active in any assay of this set; here they are far more common.

SMILES | PHOSPHO1 block | CHT inh | Hep lipid drop | HSF1 activator | CHT PAM | HSF1 inh
CN(C)c1ccc(/C=N/NC(=O)c2cccc(N3CCCC3=O)c2)cc1 | -12 | i | 6 | -87 | i | -82*
CCC1CSC(Nc2ccc(C(=O)/C=C/c3cccc(C)c3)cc2)=N1 (configuration not stated) | -4 | i | -8 | 75* | i | 53
COc1ccc(NC(=O)c2sccc2C)c([N+](=O)[O-])c1 | 15 | i | 30 | 74* | i | 43
Cn1cccc1Cc1nnc(SCC(=O)N2CCN(c3ccccc3)CC2)n1-c1ccc(F)cc1 | 70* | i | / | 1 | i | -1
CCOC(=O)c1c(C)[nH]c(C(=O)OCc2ccc(C)cc2)c1C | 15 | i | -54 | 16 | i | 11
CCCC(CCC(=O)Nc1nccs1)C(=O)O (configuration not stated) | 32 | i | 8 | 53* | i | 7
O=C(CN(Cc1ccccc1)C(=O)c1csnn1)NCc1ccccc1 | 4 | i | -2 | -6 | i | 3
Cc1cc(C(F)(F)F)c(C#N)c(SCC(=O)Nc2nc3ccccc3s2)n1 | -21 | i | 0 | -77 | i | -73*
COc1ccc2c(COC(=O)c3n[nH]c4ccccc34)cc(=O)oc2c1 | 3 | i | -4 | 63* | i | 49
CC1CC1C(=O)OCC(=O)Nc1cccc(S(=O)(=O)NC2=NCCCCC2)c1 (configuration not stated) | -17 | i | 1 | -2 | i | 8
COc1ccc2c(c1)CCc1c(C(=O)NCCN3CCOCC3)noc1-2 | -1 | i | -10 | -6 | i | 1
Oc1ccccc1N1CCN(Cc2ncc(-c3ccccc3)o2)CC1 | -2 | i | -5 | 4 | i | 1
CN(C)c1cccc(C(=O)OCCNC(=O)c2cccc(S(=O)(=O)N3CCOCC3)c2)c1 | 35 | i | -9 | 59* | i | 28
CC(C)(C)n1nc2c(c1NC(=O)c1cccc(Cl)c1)CS(=O)(=O)C2 | 65* | i | 9 | 6 | i | -13
O=C(COC(=O)C1CC2C=CC1C2)Nc1cccc(S(=O)(=O)N2CCCCC2)c1 (configuration not stated) | -14 | i | -2 | 18 | i | 6
O=C(O)Cc1ccc(NC(=O)Cc2ccc3ccccc3c2)cc1 | 14 | i | -6 | 15 | i | 0
O=C(N/N=C/c1c(Cl)cccc1Cl)c1cccc(F)c1 | -23 | i | / | 31 | i | 18
S=c1[nH]nc(Nc2ccc(Cl)cc2)s1 | 86* | i | -13 | -19 | i | -3
Cc1nnc(SCC(=O)c2ccccc2F)n1Cc1ccccc1 | -148 | i | -8 | 27 | i | 22
CN1C(=O)C2C(c3ccc(N(C)C)cc3)=NN(Cc3ccccc3)C2C1=O (configuration not stated) | -66 | i | -2 | 75* | i | 29
COCCNC(=O)c1cc(-c2ccc(-c3ccccc3)cc2)nc2ccccc12 | 4 | i | -38 | 64* | i | 35
CC(C)c1ccc(/C=N/NC(=O)C2CCCC2)cc1 | 11 | i | 4 | 52* | i | 27
CC1=Nc2ccccc2/C1=C/c1nc(-c2ccc(C)s2)oc1O | 11 | i | -17 | 58* | i | 51
CS(=O)(=O)N(Cc1ccc(C(=O)NN=C2CCCC2)cc1)c1ccccc1 | -20 | i | -7 | -4 | i | -3
O=C(Cn1c(SCc2ccccc2)nc2ccccc21)N1CCOCC1 | 62* | i | / | 31 | i | -3
SMILES | PHOSPHO1 block | CHT inh | Hep lipid drop | HSF1 activator | CHT PAM | HSF1 inh
CC(C)=CC(=O)Nc1nnc(-c2ccccc2C)s1 | 53 | i | 1 | 18 | i | 10
Cc1nc(-c2cc(-c3ccc(Cl)cc3)no2)cs1 | 9 | i | -16 | 71* | i | 47
Nc1nc(-c2ccc(-n3nncc3-c3ccco3)cc2)cs1 | 11 | i | -3 | 16 | i | -2
CN(C)c1ccc(/C=N/NC(=O)C(O)(c2ccccc2)c2ccccc2)o1 | 25 | i | -12 | -14 | i | -2
Cc1cccc2sc(NC(=O)CSc3nnnn3C)nc12 | 11 | i | -28 | 23 | i | 13
Cn1c(SCc2nc(-c3ccc(Br)cc3)no2)nnc1-c1ccco1 | 8 | i | 1 | 15 | i | 20
Cc1cccc(Oc2coc3cc(OC(=O)c4cccs4)ccc3c2=O)c1 | 12 | i | / | 59* | i | 29
CN(CC(=O)NCc1cccnc1)S(=O)(=O)c1ccc2c(c1)c(=O)n(C)c(=O)n2C | 17 | i | / | -89 | i | -86*
CCOC(=O)C1(CC2CCCCO2)CCN(Cc2nccn2-c2cccc(C)c2)CC1 (configuration not stated) | 41 | i | -28 | 1 | i | -3
COc1ccc(N=c2ssnc2Cl)cc1 | 77* | i | -11 | -3 | i | 0
CCC(C)(C)NC(=O)C(c1ccc(C)o1)N(Cc1cccs1)C(=O)Cn1nnc2ccccc21 (configuration not stated) | -16 | i | / | 32 | i | 14
CCC1(C)OCC(Cn2c3ccccc3c3ccccc32)O1 (configuration not stated) | 3 | i | -21 | -50 | i | -34
Cc1cccc(N(C(=O)CCC(=O)Nc2cccnc2)C(C(=O)NC2CCCC2)c2ccncc2)c1 (configuration not stated) | 0 | i | -5 | -7 | i | 2
CC(C)Oc1cc(N)c(Cl)cc1Cl | 24 | i | 28 | -8 | i | -4
CCOC(=O)c1ccc(N2Cc3ccccc3C2=NC(=O)c2cccc([N+](=O)[O-])c2)cc1 | / | i | / | 68* | i | 30
CC1CCCCC1NC(=O)c1nn(C)c(=O)c2ccccc12 (configuration not stated) | 4 | i | 2 | -1 | i | -1
Cc1ccc(Nc2nnc(SCC(=O)NCc3ccco3)s2)cc1 | 74* | / | / | 6 | / | -4
Cc1nnnn1/C(=C\c1ccccc1)C(=O)OCC(=O)Nc1ccc(Cl)cc1F | / | i | / | 334* | i | 341
O=c1c(Cl)c(NCCCO)cnn1-c1nc2ccccc2[nH]1 | -15 | i | / | 63* | i | 54
C/C(CC(=O)Nc1ccc(Cl)cc1C(F)(F)F)=N\NC(=O)c1cccs1 | 32 | i | -1 | 65* | i | 29
S=C(NCCSCc1ccc(Cl)c(Cl)c1)Nc1ccccc1 | / | i | / | 101* | i | 59
COc1nc(-c2ccc(Cl)cc2)ccc1-c1noc(-c2ccco2)n1 | 80* | i | 11 | -5 | i | -2

Screening data from PubChem BioAssay.
